Experimental findings from PubChem BioAssay AID2237 (Johns Hopkins Ion Channel Center, 2010) are described below.

The campaign covered roughly 310,000 compounds. About 1,500 (0.48%) were called active. This is one part of a sample in which actives are shown more often than they occur.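 How the source made its calls: active means B-score above 5 SD of library B-scores, and initial fluorescence ratio not above library mean plus 5 SD; inactive means the rest.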

Chain of Short transient receptor potential channel 4 (Mus musculus) (Q9QUQ5 whole entry, looked up): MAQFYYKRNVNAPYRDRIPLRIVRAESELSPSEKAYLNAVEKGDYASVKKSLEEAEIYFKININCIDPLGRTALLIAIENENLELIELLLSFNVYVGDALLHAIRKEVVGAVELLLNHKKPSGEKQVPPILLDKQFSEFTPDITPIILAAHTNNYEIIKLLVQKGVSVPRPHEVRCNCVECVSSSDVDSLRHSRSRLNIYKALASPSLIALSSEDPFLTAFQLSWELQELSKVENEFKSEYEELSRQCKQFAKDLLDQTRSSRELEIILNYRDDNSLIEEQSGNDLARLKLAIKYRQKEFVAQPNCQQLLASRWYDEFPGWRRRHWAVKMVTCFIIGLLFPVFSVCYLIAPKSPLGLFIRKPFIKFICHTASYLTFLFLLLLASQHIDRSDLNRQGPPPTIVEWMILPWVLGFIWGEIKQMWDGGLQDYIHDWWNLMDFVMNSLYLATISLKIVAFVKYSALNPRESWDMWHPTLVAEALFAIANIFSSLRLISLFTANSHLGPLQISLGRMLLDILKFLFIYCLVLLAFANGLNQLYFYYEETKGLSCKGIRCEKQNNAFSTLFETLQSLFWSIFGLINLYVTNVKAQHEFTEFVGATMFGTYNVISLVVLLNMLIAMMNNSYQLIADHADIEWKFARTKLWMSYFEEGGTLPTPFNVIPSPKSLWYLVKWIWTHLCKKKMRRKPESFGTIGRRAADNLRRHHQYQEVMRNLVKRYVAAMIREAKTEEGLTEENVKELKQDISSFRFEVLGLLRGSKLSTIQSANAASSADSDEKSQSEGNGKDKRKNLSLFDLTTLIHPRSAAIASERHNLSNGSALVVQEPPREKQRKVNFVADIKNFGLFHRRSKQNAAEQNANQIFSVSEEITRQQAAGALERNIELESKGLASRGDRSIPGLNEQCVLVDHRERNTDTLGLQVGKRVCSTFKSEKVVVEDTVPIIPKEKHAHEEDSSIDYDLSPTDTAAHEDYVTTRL

The experiment addresses Short transient receptor potential channel 4 (Mus musculus) (UniProt Q9QUQ5). Briefly: activators of mouse TRPC4 channel, primary screen, Fluo4 calcium, HEK293 TRPC4beta/mu-opioid cells (AID 2237).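 On B-score: positive B-score marks a calcium rise read as TRPC4 activation.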 The conditions noted are these: Fluo4 calcium fluorescence, at 10 µM; stronger effect = higher value. A digest of the protocol:
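Incubation: 45 min room-temperature Fluo4 loading, 110 s read / System: HEK293 cells stably co-expressing mouse TRPC4beta and mu-opioid receptor / Signal: Fluo4 fluorescence, kinetic / Control set: buffer (low) and maximal DAMGO (high) / Measure: integrated baseline-normalised fluorescence ratio, converted to per-well B score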
`CCC(=O)Nc1nnc(S(=O)(=O)N(CC(C)C)c2ccccc2)s1`: the B-score result was “inactive”.
With `Cc1ccc(S(=O)(=O)NCCC(=O)NNC(=O)C2COc3ccccc3O2)cc1` (stereo unspecified), the B-score entry is “inactive”.
To `COc1ccc(-c2nc(CS(=O)(=O)CC(=O)NCc3cccc(Br)c3)c(C)o2)cc1` belongs “inactive”; to `CC(C)(C)S(=O)(=O)c1ccccc1-c1noc(-c2ccccc2)c1C(N)=O`, “inactive”; to `Cc1ccc(S(=O)(=O)N2CCC(N3CCCCCC3)CC2)cc1`, “inactive”.
To `CC1CC(C)CN(CCCNC(=O)c2csc3c2CCCCC3)C1` (stereo unspecified) belongs 97 (active); to `CCOc1ccc(CC(=O)NC2CCN(Cc3ccccc3)CC2)cc1`, “inactive”; to `COc1ccc(C(CNC(=O)c2ccc(S(=O)(=O)Nc3ccccc3F)cc2)N(C)C)cc1` (stereo unspecified), “inactive”.
`O=S(=O)(NCCc1csc(-c2ccccc2)n1)c1cccnc1`: the B-score is 102 (active).
To `O=C(NCc1ccccc1)C1=C[C@@H](c2ccc(C(F)(F)F)cc2)C[C@@H](OCc2ccc(CO)cc2)O1` belongs “inactive”.
Regarding `CC1(C)C2CCC13CS(=O)(=O)NC3C2` (stereo unspecified), the B-score result is “inactive”.
To `CN(C)CCCN(C(=O)c1ccc(S(=O)(=O)N2CCCc3ccccc32)cc1)c1nc2ccc(F)cc2s1` belongs 197 (active); to `CC(NC(=S)Nc1ccccc1)C(c1cccs1)N1CCOCC1` (stereo unspecified), “inactive”.
Under `C#CCOc1ccc(/C=C2/C(=O)ON=C2C)cc1OCC` stands “inactive”.
To `CC1(C)CC(CNCCC(c2ccc(F)cc2)c2ccco2)CCO1` (stereo unspecified) belongs “inactive”; to `Cc1ccc(S(=O)(=O)N(Cc2cc3ccccc3[nH]c2=O)CC2CCCO2)cc1` (stereo unspecified), “inactive”.
Regarding `COc1ccccc1CCNS(=O)(=O)c1cc2c3c(c1)C(C)C(=O)N3CCC2` (stereo unspecified), the B-score entry was “inactive”.
To `S=C(Nc1ccc(Br)cc1Cl)NC1CCN(Cc2ccccc2)CC1` belongs 57 (active).
To `COc1ccccc1/C=N/N1CCN(Cc2ccccc2Cl)CC1` belongs “inactive”.
Under `COC(=O)C(CC(=O)Nc1cc(C)ccc1C)Nc1ccccc1OC` (stereo unspecified) stands 69 (active); under `CCNS(=O)(=O)c1ccc(CCC(=O)N2CCN(c3ccc(OC)cc3)CC2)cc1`, “inactive”.
For the compound `COc1cc(OC)c(-n2cc(-c3ccc(Cl)cc3)[nH]c2=O)cc1Cl`, the B-score was 63 (active).
Consider `O=C(NCc1ccccc1)C1=C[C@@H](c2ccccc2)C[C@@H](OCCCCO)O1`, for which the B-score entry is “inactive”.
To `CC(CN1CCCCC1)c1ccccc1` (stereo unspecified) belongs “inactive”; to `N[C@@H](Cc1ccccc1)C(=O)N1CCC(C(=O)NCC(=O)Nc2ccc(F)cc2)CC1`, “inactive”.
To `COc1ccc(CCN(C)CCN2C(=O)c3ccccc3C2=O)cc1OC` belongs 159 (active).
Under `O=S(=O)(Oc1ccccc1C(=S)N1CCOCC1)c1ccc(Cl)cc1` stands “inactive”; under `c1ccc(C[C@H]2CNCCN2CCC23CC4CC(CC(C4)C2)C3)cc1`, “inactive”; under `CC1CCCCN1S(=O)(=O)c1ccc(C(=O)Nc2nnc(-c3cccs3)o2)cc1` (stereo unspecified), 74 (active).
Turning to `CCCc1nc2c(C)cc(-c3nc4ccccc4n3C)cc2n1Cc1ccc(-c2ccccc2C(=O)O)cc1`, the B-score is 95 (active).
Under `COc1ccc(Br)cc1CN(C)CC(=O)Nc1cc([N+](=O)[O-])ccc1OC` stands “inactive”; under `Cc1nc(CNS(=O)(=O)c2cccnc2)cs1`, “inactive”.
To `Cc1cc(C(=O)Nc2ccccc2N2CCOCC2)c2ccccc2n1` belongs “inactive”.
To `Cc1cc(C)cc(OCC(=O)NC(C)c2ccccc2)c1` (stereo unspecified) belongs “inactive”; to `CC1CCCN(S(=O)(=O)c2ccc(C(=O)Nc3nnc(-c4ccncc4)o3)cc2)C1` (stereo unspecified), “inactive”.
Turning to `COc1ccc(Cl)cc1S(=O)(=O)N1CCC(O)(c2ccc(Cl)cc2)CC1`, the B-score entry is “inactive”.
To `COc1cc(SC#N)ccc1N=Cc1c(C)[nH]n(-c2ccc(C)cc2)c1=O` belongs “inactive”.
As to `COc1ccc(CCN2C(=O)C3CC=C(C)CC3C2=O)cc1OC` (stereo unspecified), the B-score entry is “inactive”.
As for `CC1(C)CC(=O)c2ccc(O)cc2O1`, the B-score entry was “inactive”.
To `CCCCC(=O)NNC(=S)NC(=O)C(c1ccccc1)c1ccccc1` belongs 152 (active).
Under `CCCc1ccc(OCCNC(=O)c2ccco2)cc1` stands “inactive”; under `CC1CN(CCCOc2ccccc2-c2ccccc2)CC(C)O1` (stereo unspecified), “inactive”.
For `COc1cccc(NC(C)=[N+](C)CCNS(=O)(=O)c2ccc(Cl)cc2)c1`, the B-score entry was “inactive”.
Consider `COC(=O)C1CCCCN1C(=O)c1ccc(OC2CCN(C(C)=O)CC2)c(OC)c1` (stereo unspecified), for which the B-score result is “inactive”.
To `CCNc1nc(SCCOc2ccccc2)nc(N(C)C)n1` belongs “inactive”; to `O=C(Nc1ccc2ccccc2c1)/C(=C/c1cccc(Br)c1)NC(=O)c1ccco1`, “inactive”.
To `COc1ccc(-c2cc(=O)oc3cc(OC(C)C(=O)NCC4CCC(C(=O)O)CC4)ccc23)cc1` (stereo unspecified) belongs “inactive”; to `CCOc1ccccc1C1CC(c2ccc(Cl)cc2)Nc2nc(N)nn21` (stereo unspecified), 116 (active).
To `CSc1ccc(S(=O)(=O)N2CCC(C(=O)NCCc3ccccc3)CC2)cc1` belongs “inactive”; to `C/C(=N/OC(=O)c1ccc(Br)cc1)c1ccc(C)cc1`, “inactive”.
On to `CCCc1ccc(OCC(O)CN2CCN(CCO)CC2)cc1` (stereo unspecified), for which the B-score entry is “inactive”.
Under `CN(C)CCN(C(=O)C1CCCCC1)c1nc2cc3c(cc2s1)OCO3` stands 66 (active).
Under `COc1ccc2c(c1)SC(C)CC2=O` (stereo unspecified) stands “inactive”; under `Cc1cccc(-c2nc3ccccc3c(=O)n2NC(=O)Cc2ccc(Cl)cc2)c1`, “inactive”; under `CC(=O)c1nc2ccccc2n1Cc1ccccc1`, “inactive”.
For `CCOc1ccc(OCc2ccc(C(=O)N(C)c3ccccc3)o2)cc1`, the B-score result is “inactive”.
To `CCOC(=O)C1(CC2CCCCO2)CCN(Cc2nc(-c3cccs3)oc2C)CC1` (stereo unspecified) belongs 73 (active).
To `O=C(COc1ccccc1Cl)N1CCCCCCC1` belongs “inactive”.
Under `CCOc1c2ccc(C(=O)NC3CCCc4ccccc43)cc2nn1CC` (stereo unspecified) stands “inactive”.
For `CC(C)N(Cc1nnc(-c2ccc(Cl)cc2)o1)C(=O)C1=COCCO1`, the B-score result is “inactive”.
Under `CCOc1ccc(NS(=O)(=O)c2ccc(C(=O)NC3CCN(Cc4ccccc4)CC3)cc2)cc1` stands 49 (active); under `Cc1cc(N2CCN(c3ccc(F)cc3)CC2)n2ncnc2n1`, “inactive”; under `CCOC(=O)c1ccc(NC(=O)c2c(NCc3ccccc3)[nH]c(=O)[nH]c2=O)cc1`, “inactive”.
Under `CN1CCN(NC(=O)Nc2ccc(Br)cc2)CC1` stands “inactive”.
On to `CCCn1c(C2CCCN2c2nc(-c3ccc(OC)cc3)cs2)nc2ccccc21` (stereo unspecified), for which the B-score is 70 (active).
To `Cc1ccc(C(=O)CCC(=O)N(C)CC(=O)Nc2c(Cl)cccc2Cl)cc1` belongs “inactive”.
Under `C=CCc1ccc(OCCOc2cccc(/C=N/n3cnnc3)c2)c(OC)c1` stands “inactive”.
Under `CCC(C)(C)NC(=O)C(c1ccc(O)cc1)N(Cc1ccco1)C(=O)CCC(=O)Nc1ccccn1` (stereo unspecified) stands “inactive”.
For the compound `NC(=O)c1cc2ccccc2o/c1=N/NC(=O)c1cccc(F)c1`, the B-score result was “inactive”.
Under `COc1ccc(C(=O)NNC(=S)NC(=O)c2ccccc2[N+](=O)[O-])cc1` stands “inactive”; under `CCCCn1c(-c2cccc(C)c2)nc2cc3[nH]c(=O)c(C(C)C)nc3cc21`, “inactive”.
Under `O=C(COc1ccc(Br)cc1F)NC1CCN(Cc2ccccc2)CC1` stands “inactive”.
To `COC(=O)c1cc(S(=O)(=O)NC2CCN(Cc3ccccc3)CC2)cn1C` belongs “inactive”; to `COCC(=O)Nc1ccc(Br)cc1`, “inactive”; to `Cn1c(CCNS(=O)(=O)c2ccc(F)cc2)nnc1SCc1cccnc1`, “inactive”.
In the case of `O=C(Nc1ccc2sc3ccccc3c(=O)c2c1)c1ccccc1Cl`, the B-score entry was “inactive”.
To `Cc1ccc(C(=O)NCC(=O)OCC(=O)NC2CCCCCCC2)cc1` belongs “inactive”.
To `Cc1cc(C)c(C(=O)CSc2nc(C)cc(=O)[nH]2)c(C)c1` belongs “inactive”; to `OCCNCCOc1ccc(Cl)c(Cl)c1`, 70 (active); to `Cc1ccc(CCN2CC(C(=O)NCCc3ccccc3)CC2=O)cc1` (stereo unspecified), “inactive”.
To `CCOCCCNC(=O)C(=O)NCCCOCC` belongs “inactive”; to `O=C1CCN(C(=O)Nc2ccccc2)N1`, “inactive”.
With `COc1ccc(-n2ncc3c(SCC(=O)NNC(C)=O)ncnc32)cc1`, the B-score result is “inactive”.
With `COc1ccc(Cl)cc1NC(=O)[C@@H]1CCCN1C(=O)c1cccs1`, the B-score entry was “inactive”.
Under `O=C(CCc1ccccc1)NNC(=O)COc1ccc(Cl)cc1` stands “inactive”; under `COc1ccc(/C=N/N(C)C2=NS(=O)(=O)c3ccccc32)cc1OC`, “inactive”.
To `O=C(NCCc1ccccn1)c1ccc(COc2ccccc2)o1` belongs 120 (active).
To `COn1c(-c2ccc(Cl)cc2Cl)nc2ncccc21` belongs “inactive”; to `CC1CCN(C(=O)C2CCN(S(=O)(=O)N3CCC4(CC3)OCCO4)CC2)CC1`, “inactive”.
With `COc1ccc(C(=O)NC(=S)NNC(=O)CCc2ccccc2)cc1`, the B-score is 96 (active).
Under `COc1cc(CN2CCCC(C(=O)c3ccc(SC)cc3)C2)cc(Cl)c1O` (stereo unspecified) stands “inactive”; under `O=C(CCCN=C1NS(=O)(=O)c2ccccc21)OCC(=O)c1ccc(F)c(F)c1`, 50 (active).
Take `N#CC1(NC(=O)COC(=O)CCN=C2NS(=O)(=O)c3ccccc32)CCCCC1`: the B-score entry was “inactive”.
Take `CCOc1ccc(C(=O)NC2CCN(S(=O)(=O)CC)CC2)cc1`: the B-score entry was “inactive”.
To `COc1ccc(Cl)cc1NC(=O)CNc1ccccc1F` belongs “inactive”; to `CC(=O)OC(C)C[N+](C)(C)C` (stereo unspecified), 57 (active); to `COc1ccc(C(CNCC(=O)Nc2ccccc2F)N(C)C)cc1` (stereo unspecified), 108 (active).
Take `O=C(Nc1cccnc1)c1cc(Cl)ccc1Cl`: the B-score entry is “inactive”.
Under `Cc1cc(C)cc(C(=O)N(CCc2ccccc2)C2=CC3CCC(C2)N3C)c1` (stereo unspecified) stands 75 (active).
Under `CCOc1ccc(N(CC(=O)NCCc2ccc(OC)cc2)S(C)(=O)=O)cc1` stands “inactive”.
Under `O=C(CNS(=O)(=O)c1ccc(Br)s1)N1CCN(C(=O)c2ccco2)CC1` stands “inactive”.
As to `Cc1ccc(NC(=O)c2csc3c2CCCC3)cc1`, the B-score result is “inactive”.
Under `CCCn1nc(C(=O)N2CCCc3ccccc32)c2ccccc2c1=O` stands “inactive”.
With `CN(CCc1cn[nH]c1)C(=O)CC1C(=O)NCCN1Cc1cccc(Oc2ccccc2)c1` (stereo unspecified), the B-score result is “inactive”.
To `O=S(=O)(NCCc1ccncc1)c1ccccc1` belongs “inactive”; to `COc1cccc2c1CCC(NC(C)=O)C2=O` (stereo unspecified), “inactive”.
